# Compound activity from PubChem.
# Compounds with a hit are over-represented: about 1.9% of the library has one in this group of screens.
# sPLA2-III inh: human group III sPLA2 inhibitors, primary screen, biochemical, QFRET, BODIPY PC-A2 liposome substrate; Group 3 secretory phospholipase A2 (Homo sapiens), Q9NZ20; QFRET BODIPY PC-A2 liposome hydrolysis, fluorescence; inhibition, % at 12.2 µM; hit rate 0.56% among 370,000;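 active = inhibition above mean plus 3 SD of compounds lying within the high and low control bounds, cut at about 19% in these data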;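 note: 0% = median of test compound wells and 100% = no enzyme DMSO wells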
# PLCb3 inh: human PLC-beta3 inhibitors, primary screen, biochemical, fluorescence; 1-phosphatidylinositol 4,5-bisphosphate phosphodiesterase beta-3 (Homo sapiens), Q01970; hit rate 0.18% among 370,000; AID 720704, 2013; inhibition, % at 12.2 µM; Purified PLC-beta3, fluorogenic substrate; in the data active = inhibition above about 11%;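 note: 0% = median of compound wells on plate and 100% = full blocker control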
# procasp7 counter: procaspase-7 activators, primary screen, counter-screen for procaspase-3 activator project, biochemical, absorbance, HTS, human. Caspase-7 (Homo sapiens), P55210. recombinant procaspase-7, Ac-DEVD-pNA absorbance 405 nm; D23A/D198A/D206A triple mutant, cannot self-cleave; scale: DMSO 0, 5 µM enzyme 100. activation, % at 8.5 µM. hit rate 0.093% among 330,000;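 active = percent activation above the screen-wide mean plus 3 SD, cut at about 25% in these data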
#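 Replicates: singlicate. Assay system: Procaspase-7 triple mutant (PC-7 D3A). Signal: 405 nm absorbance of p-nitroaniline. Times: 1 h preincubation, 2 h reaction. Buffer or medium: Zinc-free HEPES pH 7.4 with 300 mM NaCl, 0.01% Triton X-100. Also added: DEVD-pNA substrate. Benchmarks: DMSO wells as 0%, DMSO with 5 µM added PC-7 as 100%.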
# proCasp3 act: activators of human procaspase-3 D3A mutant, primary screen, biochemical, absorbance, PC-3 D3A mutant, single concentration; recombinant procaspase-3 D3A, Ac-DEVD-pNA absorbance 405 nm; activation, % at 8.5 µM; hit rate 0.11% among 330,000;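 active = activation above the mean of all tested compounds plus 3 SD, cut at about 21% in these data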;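 note: 0% = DMSO alone and 100% = DMSO wells spiked with extra 5 µM PC-3 D3A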
#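 Technique: 405 nm absorbance of p-nitroaniline, reads at 0 and 120 min; Test system: Procaspase-3 D3A mutant; Incubation: 1 h enzyme-compound preincubation, then 2 h substrate reaction, 25 °C; Repeats: singlicate, each compound tested once; Benchmarks: low control DMSO wells, high control DMSO plus 5 µM PC-3 D3A.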
# PLC-gamma1 inh: PLC-gamma1 enzyme inhibitors, primary screen, biochemical, fluorescence, purified enzyme. fluorogenic substrate. 1-phosphatidylinositol 4,5-bisphosphate phosphodiesterase gamma-1 (Homo sapiens), P19174. inhibition, % at 12.2 µM. hit rate 0.84% among 370,000; in the data active = inhibition above about 9.5%
# Arrestin-AP2 inh: inhibitors of beta-arrestin/AP2 binding, primary screen, biochemical, GPCR trafficking, flow cytometry. beta-arrestin 1 C-terminal peptide binding to AP2 beta2-adaptin appendage (human). FITC-arrestin peptide / GST-AP2 beads; AP2 beta2 appendage carries R879A mutation. inhibition, % at 10 µM. hit rate 0.31% among 340,000;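 active = inhibition above a set limit, near 3 SD of compounds lacking own fluorescence, cut at about 54% in these data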;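 note: plate controls were DMSO wells for no effect and 5 µM unlabelled arrestin peptide for full effect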
#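 Measured by: flow cytometry, FL1 (488/535 nm); Material: AP2 appendage R879A on GSH beads; Evaluation: percent response; Timing: pre-incubation 12 min, peptide binding 1 h, room temperature; Also added: 50 nM FITC-arrestin peptide; Medium: PBS with 0.05% Tween 20 and 0.1% BSA.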
# Arr AP2 CP1: inhibitors of arrestin peptide binding to AP2, confirmation, biochemical, cherry pick 1, flow cytometry beads; shares compounds with Arrestin-AP2 inh; GST-AP2 beads, FITC arrestin peptide binding; GST-fused beta2-adaptin appendage, R879A mutant; inhibition, % at 10 µM; hit rate 2% among 1,300; AID 504908, 2011;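 active = inhibition above a set limit, roughly 3 SD of non-fluorescent compound noise, cut at about 38% in these data; inactive = inhibition at or below that limit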;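 note: loss of bead fluorescence from 50 nM FITC arrestin peptide bound to appendage; 0% = negative control wells and 100% = excess unlabelled arrestin peptide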
# GST GSH counter: GST-fluorescein capture on glutathione beads, confirmation, artefact control for arrestin-AP2 inhibitor project, biochemical, cherry pick 1, flow cytometry; shares compounds with Arrestin-AP2 inh; GST-fluorescein binding to GSH beads, fluorescence, counter-screen; inhibition, % at 10 µM; hit rate 2% among 1,300; AID 588338, 2011;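 active = inhibition above 50%, about 3 SD of the inhibition seen with non-fluorescent compounds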;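 note: fluorescein maleimide labelled GST captured on 4 micron glutathione beads; higher means more loss of bead fluorescence from quenching or blocked binding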
# * = called active by the depositor; . = no result given; ! = not active in a repeat.
SMILES,sPLA2-III inh,PLCb3 inh,procasp7 counter,proCasp3 act,PLC-gamma1 inh,Arrestin-AP2 inh,Arr AP2 CP1,GST GSH counter
COc1ccc(NC(=O)c2cc(C)nc3ccccc23)cc1S(=O)(=O)N1CCOCC1,-3,3,-9,-3,2,6,-10,-5
O=C1/C(=C\c2ccco2)SC(=S)N1c1ccc(O)cc1,-3,-2,-20,-21,1,21,.,.
Cc1cc(=O)n2nc(N3CCCC(C(=O)NCc4ccccc4C)C3)sc2n1 (stereo not drawn),0,2,-5,-2,-2,2,.,.
COc1ccccc1NC(=O)c1nn(C)c(C(=O)Nc2ccccc2OC)c1[N+](=O)[O-],-2,1,-1,10,2,21,.,.
COc1cccc(NC(=O)CSCC(=O)Nc2ccccc2)c1,-5,1,-2,2,-1,0,.,.
O=C(N/N=C/c1cccc([N+](=O)[O-])c1)c1cccc(Br)c1,-1,-1,-3,7,-8,104*,13,60*
COc1cccc(N=Nc2c(N)[nH][nH]c2=O)c1,-2,3,5,1,3,6,.,.
C[C@H]1[C@@H](NC(=O)c2ccc(C(F)(F)F)cc2)CC[C@@]23CCCN2C(=O)CCC[C@@H]13,2,4,.,.,3,.,.,.
CCn1c(SCc2ccc(OC)c(F)c2)nc2ccccc2c1=O,-6,-8,-1,-8,-1,0,.,.
CCNC(=O)OCCC12CC3CC(CC(C3)C1)C2,1,4,1,6,0,-6,.,.
O=C(O)CSc1nnc(-c2ccncc2)n1C1CCCCC1,2,3,-18,-12,2,9,.,.
COc1ccc(-n2nc(C(=O)NCC(=O)NC(C)C)c3ccccc3c2=O)cc1Cl,6,-73,0,-4,-44,32,.,.
COc1cc(/C=C2/C(=O)N=C(N)N2C)cc(OC)c1OC,.,.,-7,4,.,84*,11,4
O=C(O)/C=C\C(=O)Nc1ccc(OC(F)F)cc1,2,0,-1,-9,4,54*,-12,-1
CCn1c2ccccc2c2cc(NC(=O)c3cccc(OC)c3)ccc21,.,.,-2,-6,.,3,.,.
O=C(CN1C(=O)COc2ccc(Cl)cc21)N1CCCCC1,3,-11,10,1,-1,55*,2,-6
COC(=O)[C@]12C[C@H](CC(=O)N3CCC(c4ccccc4)CC3)C(=O)N(CCc3ccc(OC)c(OC)c3)C1=C[C@H](C1CCCC1)O[C@@H]2C,-4,-1,.,.,0,.,.,.
CCN(CC(=O)Nc1c(F)cccc1F)C(=O)/C=C/c1ccc2ccccc2n1,9,-21,-6,7,-11,60*,22,5
O=C(NCc1ccco1)C1CC(=O)N(c2cccc(Cl)c2)C1 (stereo not drawn),-5,-7,-1,9,-3,-2,.,.
